The text below walks through data of the RNAGym collection of RNA variant scans (doi:10.1126/science.aae0568).

Fewer inactive variants are shown than the library holds.

B1: tRNA (parent)
chain: GUUCCGUUGGCGUAAUGGUAACGCGUCUCCCUCCUAAGGAGAAGACUGCGGGUUCGAGUCCCGUACGGAACG

Variants of B1 are the subject of this data set. The experiment in a line: yeast fitness relative to wild type (ratio to wild type); higher = fitter; tRNA-Arg(CCU), competitive growth, 37 C, YPD. In a few lines: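 A pool of Saccharomyces cerevisiae strains, each with a tRNA-Arg(CCU) gene variant at the native genomic locus, was competed in YPD at 37°C for 24 hours across six parallel replicates. The variants had been chemically synthesised at a 3% per-site mutation rate over 69 sites, and gene amplicons before and after competition were read by 100-nucleotide paired-end sequencing. Darwinian fitness relative to wild type rested on changes in genotype frequencies. Genotypes required ≥ 100 starting reads, and estimates < 0.5 were set to 0.5.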
In the case of C24G A36C C55G A65G, the yeast fitness was at most 0.5.
Take C24A: the yeast fitness came to 0.747.
As for C24G, the figure is 0.609; as for C24A G58C C62U, at most 0.5.
Consider C24G A36G G39C C55U C66U, for which the yeast fitness was at most 0.5.
The same measure for C24A G56C: 0.626.
Take C24A U32C C33U U54C: the yeast fitness worked out at 0.602.
As for C24A C31G C66A, the figure is at most 0.5.
The same measure for C24A A43G A65C: at most 0.5.
Take G23C U26C C46G: the yeast fitness was determined as 0.57.
In the case of C24G A36C A37G A70C, the yeast fitness was at most 0.5.
As for C24A A45G C66U, the figure is at most 0.5; as for G23U G38C A57G, at most 0.5; as for C24A C31U A42C C66U, at most 0.5.
As for C24A G58A A70G, the figure is 0.574; as for C24A C27A A42G A69U, at most 0.5.
In the case of C24A A37G C55U C60G, the yeast fitness is at most 0.5.
As for G23U A42C, the figure is 0.74; as for G23C C31A, 0.633; as for G23C C31G, 0.654.
The same measure for C24A C27U U54C U59C G68U: at most 0.5.
As for C24A A36G A43G A57G, the figure is at most 0.5.
For C24A U26G A43C C62G G63A C66G, the yeast fitness turned out to be 0.514.
Consider C24A G44C U59A, for which the yeast fitness is at most 0.5.
As for C24A A36U C61U G67U, the figure is 0.608.
As for C24A G39C, the figure is 0.705; as for G23C G44C C49U A57C, at most 0.5.
As for C24G A37C, the figure is 0.563; as for C24A C62G, 0.706.
In the case of C24A C62U, the yeast fitness stood at 0.724.
On to C24G A36G, for which the yeast fitness turned out to be 0.557.
As for C24G A36C A65G A70C, the figure is at most 0.5.
As for C24A A36U C61A, the figure is 0.509.
The same measure for C24A C34U A40C G68C: at most 0.5; for G23C G48C: 0.686; for G23C G48A: 0.668.
With C24G A37C G58A G68A, the yeast fitness is at most 0.5.
The same measure for G23C G44C C46U G58A: at most 0.5; for G23U C30A C55G A57C C62G G68C: at most 0.5; for C24A G48C G67C: at most 0.5.
As for G23C U54A, the figure is at most 0.5; as for G23C U54G, at most 0.5; as for C24A G39C A57U A70C, at most 0.5.
As for G23C C49G C62U, the figure is at most 0.5.
As to C24A C33U C34A A43U C46G, the yeast fitness was at most 0.5.
As for C24A C29G C60U, the figure is at most 0.5; as for G23C U28G A42U U59A, at most 0.5.
As for G23C C34U A36U C49A C66U, the figure is at most 0.5; as for G23C U47C, 0.681; as for G23C U47A, 0.705.
The same measure for C24A G38C G48C: at most 0.5; for C24A G38C G48A: at most 0.5; for G23C C55G C60A: at most 0.5.
As for C24A U28C U64C C66U, the yeast fitness is at most 0.5.
The same measure for C24A C49A C61G: at most 0.5; for C24A C49A: 0.577; for G23C U32A A69C: at most 0.5.
Turning to G23C C49U C62A C66A, the yeast fitness was at most 0.5.
Regarding G23C C49U C55G, the yeast fitness is at most 0.5.
Turning to C24A C49A G56C G68C, the yeast fitness is at most 0.5.
Consider C24G A36U A43U U64C, for which the yeast fitness is at most 0.5.
The same measure for C24A A57C C60U G67C: at most 0.5; for G23C U54C U64A G68A: at most 0.5.
As for C24A C33A C66A, the figure is 0.533.
Consider G23C C31G C33A A57U U59A G63A, for which the yeast fitness was at most 0.5.
Turning to G23C C29U C49A, the yeast fitness was at most 0.5.
As for C24A C29G U35A A43C, the figure is 0.929; as for C24A C27U, 0.702; as for C24A C27G, 0.571.
C24A U47A A70U: the yeast fitness was at most 0.5.
For C24A C27A U28A, the yeast fitness turned out to be 0.53.
As for G23C G50A C61U, the figure is at most 0.5; as for G23C U32A C49U, at most 0.5; as for G23C U59A, 0.704.
The same measure for C24A C29G U35A A57U: 0.515; for G23C C33G A42U C66A: 0.643; for C24A A43U G48C: at most 0.5.
Turning to C24A A43U G48A, the yeast fitness was at most 0.5.
As for C24A U35G C46U G68A, the figure is at most 0.5.
Consider C24A C30U A45G A57U C62U, for which the yeast fitness worked out at 0.614.
The same measure for C24A A36C A37C C46U C62G: at most 0.5.
The same measure for C24G A36C C46U G52A: 0.637.
The same measure for C24A C29G A45G U54A: at most 0.5; for G23C C30A: 0.6; for G23C G39C G67A: at most 0.5.
Take C24A C27U C29G G44C U59C G67A: the yeast fitness was at most 0.5.
With C24A A57C, the yeast fitness was at most 0.5.
With C24A A57G, the yeast fitness was 0.601.
With C24A A40G, the yeast fitness worked out at 0.551.
Regarding C24A A40C, the yeast fitness came to 0.658.
The same measure for C24A G63A U64A: at most 0.5; for C24A C31G C34U: 0.616.
As for G23C G58C, the figure is 0.669.
As for G23C C33A, the yeast fitness was at most 0.5.
The same measure for C24A U26G A43C: 0.516.
For the variant G23C G67C, the yeast fitness worked out at 0.58.
C24A C27U C61A: the yeast fitness is at most 0.5.
As for C24A U26A A43U C55A C66U, the yeast fitness was at most 0.5.
As for C24A A65C, the figure is 0.725.
In the case of C24A C46G U59C C62G, the yeast fitness was 0.617.
The same measure for C24A C46G U59C C62U: at most 0.5; for G23C C49U G52C C60U C61G: at most 0.5; for G23C C49G A57G A70U: at most 0.5.
The same measure for C24A C31G G38C: at most 0.5.
The same measure for G23C U59G C60G: at most 0.5; for C24A U64G A70C: at most 0.5.
As to C24A C31A C33A C60A, the yeast fitness is at most 0.5.
For C24A C31A C55A, the yeast fitness is at most 0.5.
G23C G52C: the yeast fitness came to 0.523.
As for G23C G52A, the figure is at most 0.5; as for C24A G25A U47C, at most 0.5; as for G23C C66U, 0.723.
The same measure for C24A A40G C49A C61G: 0.53.
Turning to G23C G50C G63C G67A, the yeast fitness was found to be 0.64.
As for C24A C55G C60A, the figure is at most 0.5; as for C24A C55G C60G, 0.528.
With C24A G58A, the yeast fitness was determined as 0.859.
G23C C30A C46A: the yeast fitness is at most 0.5.
For C24A C29G A43C C60U, the yeast fitness was found to be 0.648.
As for C24A C66U, the figure is 0.691.
Take G23C C30G A65C: the yeast fitness was at most 0.5.
As for C24A C27U U28G G68U, the figure is 0.529; as for C24A A40G G48A C49A C61G, at most 0.5; as for C24G A36G A40C, at most 0.5.
As for C24A U28C A57U, the figure is at most 0.5; as for C24A C31U C55A C60A, at most 0.5; as for C24G A36U U64C, 0.52.
As for C24A C31A G63U U64G, the yeast fitness was at most 0.5.
For G23C C30G C62U, the yeast fitness is at most 0.5.
As for G23C C46U, the figure is 0.568.
For G23U C24G C62A, the yeast fitness was at most 0.5.
For C24A A43G U54C, the yeast fitness came to 0.606.
As to C24A C33A C46U G67U, the yeast fitness was at most 0.5.
As for G23C G39A C62G, the figure is at most 0.5.
As for C24A U64G, the figure is 0.68; as for C24A U64A, 0.622; as for G23U U28G G50A, at most 0.5.
The same measure for C24A C29U A37U C60A C66U: at most 0.5.
On to C24A C34U G52A, for which the yeast fitness is at most 0.5.
Regarding G23C C60G G68C, the yeast fitness was at most 0.5.
C24A C30U A36G C46A: the yeast fitness turned out to be 0.579.
Take G23U C33G G58C: the yeast fitness was at most 0.5.
The same measure for G23C G38C G52C G58A: at most 0.5; for C24A C30U C34A A45G A57U C62U: at most 0.5; for G23C C55G A69U: at most 0.5.
In the case of C24A A36U A37C, the yeast fitness is at most 0.5.
Regarding C24A A70C, the yeast fitness stood at 0.8.
The same measure for G23U G63A: 0.609.
Consider C24A A36C A40G, for which the yeast fitness was 0.789.
The same measure for G23C C34A A36C A37C A40C G67U: at most 0.5; for G23C C33U A42G A43C U64A C66A A69C A70C: at most 0.5; for G23C U64A: 0.564.
For the variant C24G A37C C49U A69U, the yeast fitness was 0.545.
Regarding C24A U54A, the yeast fitness is 0.634.
Take C24A U26G: the yeast fitness amounted to 0.655.
As for G23C G48C A69U, the figure is at most 0.5; as for C24G A36G C55A, at most 0.5; as for G23C C55U, at most 0.5.
On to C24G A36C C55G, for which the yeast fitness is 0.587.
Take G23C G68C: the yeast fitness amounted to 0.697.
The same measure for C24A A37G A57C: at most 0.5.
The same measure for C24A C30U A57U C62A: at most 0.5.
For C24A C27U U28G, the yeast fitness came to 0.511.
For the variant C24A U32G A37G, the yeast fitness is at most 0.5.
The same measure for C24A C30U C62U: 0.511; for C24A C27U C30U G52C: 0.596; for C24A C27A U28A C49U C55A: at most 0.5.
